Test results reported in ChEMBL document CHEMBL4680167, “Synthesis and SARs of dopamine derivatives as potential inhibitors of influenza virus PA endonuclease” (Eur J Med Chem, 2020).

Experiments:
[1] = test system: Influenza A virus; test: Antiviral activity against Influenza A virus (A/WSN/1933(H1N1)) infected in dog MDCK cells assessed as reduction in virus-induced cytopathic effect incubated for 48 hrs by MTT assay; format: functional, organism-based
Procedure, shortened: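 MDCK cells (DMEM, 10% FBS, 37 °C, 5% CO2) were seeded overnight and infected with 100 TCID50 (MOI 3.5×10^-3) of A/WSN/33 for 1 h. Compounds were added at increasing concentrations and cells were cultured about 48 h in FBS-free medium with 0.6 µg/mL TPCK-trypsin. Read-out was MTT, formazan dissolved in DMSO, A570, with CPE checked by microscopy. Triplicates; EC50 is the concentration giving 50% cell protection.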

[2] = Cytotoxicity against dog MDCK cells assessed as reduction in cell viability incubated for 48 hrs by MTT assay; format: cell-based, Canis lupus familiaris
Procedure, shortened: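 Uninfected MDCK cells were seeded overnight, then exposed to increasing compound concentrations or 0.1% DMSO blank for 48 h. Viability was read by MTT; CC50 is the concentration killing 50% of cells.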

[3] = Inhibition of recombinant Influenza A virus (A/USA:Huston/AA/1945 H1N1)) N-terminal His6-tagged PA endonuclease using 6FAM-TGGCAATATCAGCTCCACA-MGBN DNA probe as substrate by TR-FRET assay
Procedure, shortened: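 Recombinant PA_N cleavage was followed by FRET on a TaqMan-like probe: 5'-FAM, 19 nucleotides, 3'-MGBNFQ quencher, excitation 492 nm. Cleavage frees FAM fluorescence. Percentage inhibition was plotted against log compound concentration; mean ± SD of eleven independent experiments.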

[4] = Selectivity index, ratio of CC50 for dog MDCK cells to EC50 for Influenza A virus (A/WSN/1933(H1N1)) infected in dog MDCK cells; format: toxicity, cell-based; conditions: read-out: Ratio CC50/EC50
[5] = (§1) Binding affinity to recombinant Influenza A virus (A/USA:Huston/AA/1945 H1N1)) N-terminal His6-tagged PA endonuclease assessed as dissociation constant by SPR analysis
Procedure, shortened: (§2)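 For SPR, compounds were printed in 5 repeats on a photo-cross-linker chip. The surface was primed with HBS-EP (10 mM HEPES pH 7.0, 150 mM NaCl, 3 mM EDTA, 0.005% P20), then with running buffer (PBS, 5% DMSO). PA_N at 10, 20, 40, 80 and 160 nM in running buffer was injected 600 s at 0.5 µL/s, followed by 360 s dissociation.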

[6] = test system: Influenza A virus; test: as §1; procedure, shortened: as §2

SMILES | EC50 [1] [µM] | CC50 at 48 h [2] [µM] | EC50 [3] [µM] | selectivity ratio [4] | Kd [5] [µM] | Activity [6]
O=C(Cc1ccc(O)c(O)c1)NCCc1ccc(O)c(O)c1 | 2.46 | > 200 | 0.312 | > 81.3 | 0.0263 | Dose-dependent effect
O=C(CCc1ccc(O)c(O)c1)NCCc1ccc(O)c(O)c1 | 4.94 | > 200 | 0.842 | > 64.8 | – | –
O=C(NCCc1ccc(O)c(O)c1)c1cccc(O)c1 | 13.1 | > 200 | – | > 15.3 | – | –
O=C(NCCc1ccc(O)c(O)c1)c1ccccc1O | > 30 | – | – | – | – | –
O=C(Cc1ccc(O)c(O)c1)N1CCc2cc(O)c(O)cc2C1 | 2.58 | 151 | 0.489 | 58.5 | 0.0942 | Dose-dependent effect
O=C(O[C@@H]1Cc2c(O)cc(O)cc2O[C@@H]1c1cc(O)c(O)c(O)c1)c1cc(O)c(O)c(O)c1 [EPIGALOCATECHIN GALLATE] | 28.9 | > 200 | 6.45 | > 6.9 | 0.956 | –
O=C(CCc1ccc(O)c(O)c1)N1CCc2cc(O)c(O)cc2C1 | 18.6 | 197 | – | 10.6 | – | –
O=C(NCCc1ccc(O)c(O)c1)c1cccc(O)c1O | > 30 | – | – | – | – | –
Oc1ccc(CCNC(=S)Cc2ccc(O)c(O)c2)cc1O | 7.01 | > 200 | 1.29 | > 45.7 | – | –
O=C(NCCc1ccc(O)c(O)c1)c1cc(O)c(O)c(O)c1 | > 30 | – | – | – | – | –
CCC(CC)[C@H](NC(C)=O)[C@@H]1[C@H](O)[C@@H](C(=O)O)C[C@H]1NC(=N)N [PERAMIVIR ANHYDROUS] | 5.26 | > 200 | – | > 38 | – | –
O=C(Cc1ccc(O)c(O)c1)OCCc1ccc(O)c(O)c1 [BLAPSIN A] | > 30 | – | – | – | – | –
O=C1c2cc(=O)ccn2N([C@@H]2c3ccccc3SCc3c2ccc(F)c3F)[C@@H]2COCCN12 | – | – | – | – | 0.000208 | –
O=C(c1ccc(O)c(O)c1)N1CCc2cc(O)c(O)cc2C1 | 3.1 | 133 | 0.577 | 43 | – | –
O=C(NCCc1ccc(O)c(O)c1)c1ccc(O)c(O)c1 | 10.2 | 154 | – | 15 | – | –
O=C(NCCc1ccc(O)c(O)c1)c1ccc(O)cc1 | 12.7 | > 200 | – | > 25.2 | – | –
